Data: ChEMBL document CHEMBL1133553, “Synthesis and transporter binding properties of bridged piperazine analogues of 1-[2-[bis(4-fluorophenyl)methoxy]ethyl]-4-(3-phenylpropyl)piperazine (GBR 12909)” (J Med Chem, 2000)

Columns and labels:
[1] = molecular target: T1, Sodium-dependent serotonin transporter (Rattus norvegicus, UniProt P31652); experiment: Inhibition of [3H]5-HT reuptake in whole rat brain (minus cerebellum) homogenate.; type: functional, tissue-based
[2] = molecular target: T2, Monoamine transporters; serotonin & dopamine (Rattus norvegicus) (UniProt P31652+P23977); experiment: Ratio of reuptake of 5-HT to that of DA; type: functional
[3] = molecular target: T3, Sodium-dependent dopamine transporter (Rattus norvegicus, UniProt P23977); experiment: Inhibition of [3H]DA reuptake in rat caudate homogenate.; type: functional, tissue-based
[4] = molecular target: T3, Sodium-dependent dopamine transporter; experiment: Binding affinity for rat Dopamine transporter.
Method in brief: (§1)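 Drugs and blockers prepared in 55.2 mM sodium phosphate buffer, pH 7.4, with 1 mg/mL BSA. Radioligand prepared in the same buffer with chymostatin, leupeptin, EDTA and EGTA. Triplicate incubations ran 18-24 h at 4 °C (equilibrium) in 1 mL, then were filtered over GF/B filters presoaked in 2% polyethylenimine.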

[5] = molecular target: T1, Sodium-dependent serotonin transporter; experiment: Binding affinity for rat 5-hydroxytryptamine transporter.; method in brief: as §1
[6] = molecular target: T2, Monoamine transporters; serotonin & dopamine (Rattus norvegicus); experiment: Ratio of binding affinity of 5-HT to that of DA; type: protein assay

T3 sequence (P23977 whole entry): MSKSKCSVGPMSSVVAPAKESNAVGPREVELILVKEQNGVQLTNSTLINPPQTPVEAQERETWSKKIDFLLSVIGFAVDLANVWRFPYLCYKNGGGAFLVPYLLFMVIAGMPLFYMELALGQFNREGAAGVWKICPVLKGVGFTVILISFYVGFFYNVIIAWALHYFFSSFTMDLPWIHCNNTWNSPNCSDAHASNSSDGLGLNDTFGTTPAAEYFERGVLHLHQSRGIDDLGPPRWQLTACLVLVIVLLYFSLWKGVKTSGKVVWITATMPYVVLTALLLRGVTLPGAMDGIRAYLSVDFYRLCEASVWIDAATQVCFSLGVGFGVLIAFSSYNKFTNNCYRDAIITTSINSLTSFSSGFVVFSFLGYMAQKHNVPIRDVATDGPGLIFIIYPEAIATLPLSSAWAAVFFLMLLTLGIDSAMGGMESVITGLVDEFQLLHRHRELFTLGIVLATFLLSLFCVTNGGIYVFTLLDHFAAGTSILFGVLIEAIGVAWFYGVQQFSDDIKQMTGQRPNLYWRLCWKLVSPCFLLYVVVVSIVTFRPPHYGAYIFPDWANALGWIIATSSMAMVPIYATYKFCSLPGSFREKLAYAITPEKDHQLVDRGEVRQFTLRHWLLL
T2 sequence (P23977 whole entry, looked up): as the sequence (P23977 whole entry) above
T2 sequence (P31652 whole entry, looked up): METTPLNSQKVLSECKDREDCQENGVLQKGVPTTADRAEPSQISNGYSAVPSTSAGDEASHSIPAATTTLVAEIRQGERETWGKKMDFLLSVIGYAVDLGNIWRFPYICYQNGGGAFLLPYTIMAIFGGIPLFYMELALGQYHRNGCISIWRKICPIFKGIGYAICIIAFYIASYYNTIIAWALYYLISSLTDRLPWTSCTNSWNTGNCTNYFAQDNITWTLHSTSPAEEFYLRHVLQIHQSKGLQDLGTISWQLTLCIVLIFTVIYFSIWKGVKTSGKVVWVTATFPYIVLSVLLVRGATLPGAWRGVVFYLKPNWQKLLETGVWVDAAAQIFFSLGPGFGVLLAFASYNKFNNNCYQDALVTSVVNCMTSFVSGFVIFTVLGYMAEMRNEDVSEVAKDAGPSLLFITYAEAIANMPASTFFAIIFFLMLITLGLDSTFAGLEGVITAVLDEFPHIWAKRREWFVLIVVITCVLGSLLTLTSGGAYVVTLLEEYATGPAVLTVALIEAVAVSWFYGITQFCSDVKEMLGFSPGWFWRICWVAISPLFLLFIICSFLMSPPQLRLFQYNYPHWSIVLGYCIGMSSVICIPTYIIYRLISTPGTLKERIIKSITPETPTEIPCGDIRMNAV
T1 sequence (P31652 whole entry): as the sequence (P31652 whole entry, looked up) above

| SMILES | IC50 [1] | Ratio [2] | IC50 [3] | IC50 [4] | IC50 [5] | Ratio [6] |
| --- | --- | --- | --- | --- | --- | --- |
| c1ccc(C(OCCN2CCC3CCC(C2)N3)c2ccccc2)cc1 (stereo not given) | 3960 nM | 15 | 260 nM | 431 nM | 6060 nM | 14 |
| CN1C2CCC1CN(CCOC(c1ccc(F)cc1)c1ccc(F)cc1)CC2 (stereo not given) | 1670 nM | 47 | 36 nM | 89 nM | 1900 nM | 21 |
| c1ccc(CCCN2CC3CC2CN3CCOC(c2ccccc2)c2ccccc2)cc1 (stereo not given) | 912 nM | 5 | 198 nM | 223 nM | 720 nM | 3 |
| Fc1ccc(C(OCCN2CC3CC2CN3CCCc2ccccc2)c2ccc(F)cc2)cc1 (stereo not given) | 173 nM | 1.5 | 113 nM | 127 nM | 203 nM | 1.6 |
| CN1C2CCC1CN(CCOC(c1ccccc1)c1ccccc1)CC2 (stereo not given) | 6150 nM | 6.6 | 928 nM | 307 nM | 17000 nM | 56 |
| Fc1ccc(C(OCCN2CC3CCC(C2)N3C/C=C/c2cccs2)c2ccc(F)cc2)cc1 | 268 nM | 10 | 28 nM | 4 nM | 46 nM | 12 |
| Fc1ccc(C(OCCN2CC3CCC(C2)N3C/C=C/c2cccnc2)c2ccc(F)cc2)cc1 | 968 nM | 40 | 24 nM | 12 nM | 395 nM | 33 |
| CN1CC2CC1CN2CCOC(c1ccccc1)c1ccccc1 (stereo not given) | 28000 nM | 33 | 830 nM | 1170 nM | 33000 nM | 29 |
| c1ccc(CCCN2C3CCC2CN(CCOC(c2ccccc2)c2ccccc2)C3)cc1 | 1390 nM | 58 | 24 nM | 18 nM | 740 nM | 42 |
| Fc1ccc(C(OCCN2CC3CCC(C2)N3CCCc2ccccc2)c2ccc(F)cc2)cc1 | 506 nM |  | 219 nM | 8.2 nM | 77 nM |  |
| CN1C2CCC1CN(CCOC(c1ccccc1)c1ccccc1)C2 | 13700 nM | 12 | 1140 nM | 111 nM | 6400 nM | 58 |
| CN1C2CCC1CN(CCOC(c1ccc(F)cc1)c1ccc(F)cc1)C2 | 898 nM | 93 | 9.6 nM | 8 nM | 705 nM | 88 |
| c1ccc(CCCN2C3CCC2CN(CCOC(c2ccccc2)c2ccccc2)CC3)cc1 (stereo not given) | 2300 nM | 26 | 87 nM | 32 nM | 1320 nM | 41 |
| Fc1ccc(C(OCCN2CC3CCC(C2)N3Cc2cc3ccccc3[nH]2)c2ccc(F)cc2)cc1 | 645 nM | 16 | 40 nM | 1.4 nM | 104 nM | 74 |
| CN1CC2CC1CN2CCOC(c1ccc(F)cc1)c1ccc(F)cc1 (stereo not given) | 2150 nM | 17 | 125 nM | 121 nM | 1700 nM | 14 |
| Fc1ccc(C(OCCN2CC3CCC(C2)N3C/C=C/c2ccco2)c2ccc(F)cc2)cc1 | 299 nM | 13 | 24 nM | 5.5 nM | 146 nM | 27 |
| Fc1ccc(C(OCCN2CCC3CCC(C2)N3CCCc2ccccc2)c2ccc(F)cc2)cc1 (stereo not given) | 2080 nM | 44 | 47 nM | 130 nM | 843 nM | 6.5 |
